Experimental data published in publication PMC9968262 (American Journal of Clinical Dermatology, 2022).
Values joined by “and” are separate entries in the source; they are usually repeats but may differ in a detail not shown here. Equal entries are not always repeated. Where two headings read alike, the source gives them in different places.

What was measured:
[1] = Phase I/IIa study; assay type: in vivo, human; conditions: for plasma concentration, mean (SD): Day 28; for concentration at 24 h / concentration at 28 days: human, plasma, topical
In short: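 Cohort 2 was double-blind and vehicle-controlled: 0.15% or 0.5% cream once daily for 28 days. Patients had psoriasis for >6 months and ≤5% BSA involvement. Day 28 plasma was drawn before application and at 1, 2, 4, 6 and 24 h after the last dose. Parent and N-oxide were quantified by validated LC-MS/MS (LLOQ 0.100 ng/mL).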

[2] = Phase I/IIa study; assay type: in vivo, human; conditions: for skin samples with measurable (quantifiable) level: N = 27 skin samples; for Kp at 24 h / concentration at 24 h / concentration at 28 days: human, topical; for Kp at 24 h: skin (punch biopsy) / plasma; for concentration at 24 h / concentration at 28 days: skin (punch biopsy)
[3] = tested on: phosphodiesterase 4 (PDE4); conditions: active metabolite; cited from earlier work
[4] = DERMIS-2; assay type: in vivo, human; conditions: for Week 4 extrapolated AUC24, h*ng/mL / Week 8 extrapolated AUC24, h*ng/mL: predose concentration x 24, mean (SD)
In short: (§1)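 Patients with chronic plaque psoriasis covering 2–20% BSA were randomized 2:1 (double-blind) to 0.3% cream or vehicle. Cream was applied once daily for 8 weeks, including to new lesions. Predose (Ctrough) plasma was sampled at Baseline, Week 4 and Week 8. Parent and N-oxide were measured by validated LC-MS/MS (LLOQ 0.100 ng/mL). AUC24 = observed predose concentration × 24.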

[5] = DERMIS-1; assay type: in vivo, human; conditions: for Week 4 extrapolated AUC24, h*ng/mL / Week 8 extrapolated AUC24, h*ng/mL: predose concentration x 24, mean (SD)
In short: as §1

[6] = cited from earlier work; for peak plasma concentration (Cmax): healthy volunteers; for elimination half-life: roflumilast administered orally
[7] = Maximal usage PK study; assay type: in vivo, human; conditions: for steady state achieved by: plasma concentrations, roflumilast cream 0.3% once daily; for Tmax, h (min–max): plasma, Day 15, roflumilast cream 0.3% daily topical, mean (min–max)
In short: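 Open-label, single-arm, 2-week maximal-use study: 0.3% cream at 2 mg/cm2 once each evening to all plaques except the scalp. Subjects were adolescents 12–17 y (≥10% BSA) and adults (≥20% BSA), with IGA ≥3. Plasma was sampled predose and 1, 2, 4, 8 and 24 h post-dose on Days 1 and 15, plus 7, 14 and 21 days after the last dose. Analysis was LC-MS/MS (LLOQ 0.100 ng/mL) with noncompartmental linear trapezoidal methods.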

[8] = oral 500 µg; cited from earlier work
[9] = at 22 °C; cited from earlier work
[10] = cited from earlier work
[11] = age 6–11 years (N = 1), predose concentration x 24
[12] = age 6–11 years (N = 1), predose plasma (Ctrough)
[13] = age 12–17 years (N = 5), predose plasma (Ctrough), mean (SD)
[14] = age ≥ 18 years (N = 244), predose plasma (Ctrough), mean (SD)
[15] = age 12–17 years (N = 3), predose plasma (Ctrough), mean (SD)
[16] = age ≥ 18 years (N = 241), predose plasma (Ctrough), mean (SD)
[17] = multiple dosing of oral roflumilast 500 µg

In the case of O=C(Nc1c(Cl)c[n+]([O-])cc1Cl)c1ccc(OC(F)F)c(OCC2CC2)c1 [roflumilast N-oxide], the “plasma concentration, mean (SD)” value ([1]; roflumilast cream 0.15% (n = 21)) is reported as 5.44 [4.95] ng/mL, the “plasma concentration, mean (SD)” value ([1]; roflumilast cream 0.5% (n = 20)) is reported as 6.52 [4.04] ng/mL and the “skin samples with measurable (quantifiable) level” value (“skin samples with measurable” for short) [2] is reported as “only one sample”. The “skin samples with measurable” value ([2]; listed as Roflumilast N-oxide) was “only one skin sample”, the “skin concentrations lower than circulating plasma concentrations” value ([2]; skin LLOQ of 0.2 ng/g, cream 0.15% and 0.5%) was “at least 30 fold” and the “potency of N-oxide metabolite relative to roflumilast” value [3] was “threefold less potent”. For the same compound, the “Week 4 extrapolated AUC24” value [4, 11] was 576 ng·h/mL, the “Week 8 extrapolated AUC24” value [4, 11] was 614 ng·h/mL and the “Week 4 conc.” value [4, 12] was 24.0 ng/mL. For the same compound, the “Week 8 conc.” value [4, 12] was 25.6 ng/mL, the “Week 4 extrapolated AUC24, h*ng/mL” value ([4]; age 12–17 years (N = 5)) was 84.6 (58.4) h*ng/mL and the “Week 8 extrapolated AUC24, h*ng/mL” value ([4]; age 12–17 years (N = 5)) was 161 (174) h*ng/mL. For the same compound, the “Week 4 conc., ng/mL” value [4, 13] was 3.53 (2.44) ng/mL, the “Week 8 conc., ng/mL” value [4, 13] was 6.72 (7.24) ng/mL and the “Week 4 extrapolated AUC24, h*ng/mL” value ([4]; age ≥ 18 years (N = 244)) was 294 (338) h*ng/mL. For the same compound, the “Week 8 extrapolated AUC24, h*ng/mL” value ([4]; age ≥ 18 years (N = 244)) was 249 (308) h*ng/mL, the “Week 4 conc., ng/mL” value [4, 14] was 12.2 (14.1) ng/mL and the “Week 8 conc.” value [4, 14] was 10.2 ng/mL. For the same compound, the “Week 8 extrapolated AUC24” value [5, 11] was 103 ng·h/mL, the “Week 4 extrapolated AUC24, h*ng/mL” value ([5]; age 12–17 years (N = 3)) was 202 (91.2) h*ng/mL and the “Week 8 extrapolated AUC24, h*ng/mL” value ([5]; age 12–17 years (N = 3)) was 209 (132) h*ng/mL. For the same compound, the “Week 4 conc., ng/mL” value [5, 15] was 8.42 (3.80) ng/mL, the “Week 8 conc., ng/mL” value [5, 15] was 8.71 (5.49) ng/mL and the “Week 4 extrapolated AUC24, h*ng/mL” value ([5]; age ≥ 18 years (N = 241)) was 288 (310) h*ng/mL. For the same compound, the “Week 8 extrapolated AUC24, h*ng/mL” value ([5]; age ≥ 18 years (N = 241)) was 242 (290) h*ng/mL, the “Week 4 conc., ng/mL” value [5, 16] was 11.8 (12.9) ng/mL and the “Week 8 conc.” value [5, 16] was 9.86 ng/mL and 9.9 ng/mL. For the same compound, the “systemic exposure of roflumilast N-oxide relative to roflumilast” value ([6]; intravenous administration of roflumilast) was 7.4 times, the “peak plasma concentration (Cmax)” value [6, 17] was 21.7 ng/mL and the “systemic exposure of roflumilast N-oxide relative to roflumilast” value ([6]; oral administration of roflumilast) was 12.4 times. For the same compound, the elimination half-life [6] was 30 h, the “steady state achieved by” value [7] was no more than 15 days and the “Tmax, h (min–max)” value ([7]; adolescents 12–17 years) was 16.5 (1.0–24.0) h. The “Tmax, h (min–max)” value ([7]; adults ≥18 years) was 12.9 (0–24) h and the “roflumilast N-oxide plasma concentrations relative to roflumilast concentrations” value ([7]; repeat daily topical roflumilast cream 0.3%, steady state) was “eightfold”.
For O=C(Nc1c(Cl)cncc1Cl)c1ccc(OC(F)F)c(OCC2CC2)c1 [roflumilast], the concentration at 24 h ([1]; 0.15 % cream) was 1.15 ng/mL, the concentration at 28 days ([1]; 0.15 % cream) was 1.03 ng/mL and the concentration at 24 h ([1]; 0.5 % cream) was 0.805 ng/mL. For the same compound, the concentration at 28 days ([1]; 0.5 % cream) was 1.15 ng/mL, the “skin samples with measurable” value [2] was “All but one sample” and the Kp at 24 h ([2]; 0.15 % cream) was 126. It also gave a Kp at 24 h ([2]; 0.5 % cream) of 61.8, a concentration at 24 h ([2]; 0.15 % cream) of 84 ng/mL and a concentration at 28 days ([2]; 0.15 % cream) of 120 ng/g. The concentration at 24 h ([2]; 0.5 % cream) was 51 ng/mL, the concentration at 28 days ([2]; 0.5 % cream) was 56.1 ng/g and the “diarrhea (occurrence)” value [8] was 9.5%. The “nausea (occurrence)” value [8] was 4.7%, the “weight decreased (occurrence)” value [8] was 7.5% and the “Week 8 extrapolated AUC24, h*ng/mL” value ([5]; age ≥ 18 years (N = 241)) was 47.4 (58.3) h*ng/mL. For the same compound, the “Week 4 conc., ng/mL” value [5, 16] was 2.05 (2.83) ng/mL, the water solubility [9] was 0.52 to 0.56 mg/L and the oral bioavailability ([6]; 500 µg oral dose) was “approximately 79%”. The “time to absorption / peak levels after oral dose” value ([6]; 500 µg oral dose) was “about 1.25 h”, the “time to absorption / peak levels after oral dose” value ([6]; 500 µg oral dose, listed as Roflumilast) was 1 h and the “Cmax in COPD patients higher than in healthy volunteers” value [6, 17] was “about 6%”. For the same compound, the “peak plasma concentration (Cmax)” value [6, 17] was 6.01 ng/mL, the peak-to-trough ratio ([6]; oral administration) was “greater than 10” and the elimination half-life [6] was 17 to 30 h and 17 h. The “steady state achieved by” value [7] was no more than 15 days, the “peak-to-trough ratio (plasma)” value ([7]; steady state (Day 15), topical roflumilast cream 0.3%) was 1.2 and the logP [10] was 3.53.
